# Screening data deposited in PubChem BioAssay by several laboratories.
# IMP-1 inh = blocks Pseudomonas aeruginosa IMP-1 metallo-beta-lactamase; purified IMP-1, nitrocefin hydrolysis, epi-absorbance fluorescence; inhibition, % at 5.6 µM; 290,000 compounds, 0.45% hits;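 active = inhibition above the mean plus 3 SD of all compounds in the same screening run, cut at about 4.5% in these data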;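 note: 0% = IMP-1 with DMSO and 100% = DMSO wells lacking enzyme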
#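 System – purified recombinant IMP-1 beta-lactamase · Input – IMP-1 dispensed at 0.2 nM · Timing – 15 min preincubation plus 25 min reaction at 25 °C · Signal – Epi-absorbance fluorescence, 480 nm excitation, 530 nm emission · Measure – percent IMP-1 inhibition derived from blank-referenced optical density · Controls – Enzyme-plus-DMSO low control, enzyme-free DMSO high control · Replication – singlicate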
# 697 NFkB inh = lowers PMA/ionomycin-induced NF-kB signal in 697 B cells | 697 B-cell NF-kB luciferase reporter, 16 h | inhibition, % at 4 µM | 330,000 compounds, 0.33% hits | AID 435022; in the data active = inhibition above about 35%
# Mdm2-MdmX inh = human Mdm2/MdmX binding inhibition | O15151+Q00987 | SaOS-2 split-luciferase Mdm2/MdmX complementation, luminescence | inhibition, % at 8 µM | 330,000 compounds, 3% hits;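 active = inhibition of at least 50% at 8 µM in the primary screen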
# Target sequence (O15151 whole entry, looked up): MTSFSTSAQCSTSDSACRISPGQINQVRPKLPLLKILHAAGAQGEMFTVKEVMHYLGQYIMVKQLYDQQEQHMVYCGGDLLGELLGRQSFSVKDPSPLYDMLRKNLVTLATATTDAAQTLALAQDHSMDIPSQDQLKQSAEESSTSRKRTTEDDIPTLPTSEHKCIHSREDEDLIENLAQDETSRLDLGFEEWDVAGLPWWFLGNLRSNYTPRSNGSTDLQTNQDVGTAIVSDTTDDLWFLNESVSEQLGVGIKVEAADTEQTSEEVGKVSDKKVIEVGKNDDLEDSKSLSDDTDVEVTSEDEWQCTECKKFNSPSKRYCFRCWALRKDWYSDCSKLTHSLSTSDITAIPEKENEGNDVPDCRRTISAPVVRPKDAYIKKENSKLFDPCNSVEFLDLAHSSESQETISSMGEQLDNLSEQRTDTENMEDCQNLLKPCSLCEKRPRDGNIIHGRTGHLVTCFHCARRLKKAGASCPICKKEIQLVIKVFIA
# Target sequence (Q00987 whole entry, looked up): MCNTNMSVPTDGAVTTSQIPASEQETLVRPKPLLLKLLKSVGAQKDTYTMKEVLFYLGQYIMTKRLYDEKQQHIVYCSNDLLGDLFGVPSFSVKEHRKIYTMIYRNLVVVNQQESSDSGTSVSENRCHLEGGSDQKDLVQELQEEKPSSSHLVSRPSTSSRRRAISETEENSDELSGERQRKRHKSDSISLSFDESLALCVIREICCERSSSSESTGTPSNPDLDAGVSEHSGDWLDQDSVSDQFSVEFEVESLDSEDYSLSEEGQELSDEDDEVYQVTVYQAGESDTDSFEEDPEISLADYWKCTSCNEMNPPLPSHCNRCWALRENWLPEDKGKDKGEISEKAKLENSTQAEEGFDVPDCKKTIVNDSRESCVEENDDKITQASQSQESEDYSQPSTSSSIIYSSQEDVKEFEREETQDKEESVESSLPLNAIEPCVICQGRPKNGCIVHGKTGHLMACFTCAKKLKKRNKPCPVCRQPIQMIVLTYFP
# aSyn UTR inh = MLPCN primary screen, SNCA 5' untranslated region. inhibition, % (tested at 7.5 µM). alpha-synuclein 5'UTR reporter, inhibitor activity. 300,000 compounds, 0.82% hits; in the data active = inhibition above about 60%;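 note: H4 neuroglioblastoma cells stably carrying SNCA 5'UTR luciferase fusion; 0% = DMSO wells and 100% = positive control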
# Jurkat NFkB inh = lowers PMA/ionomycin-induced NF-kB signal in Jurkat cells; PMA/ionomycin-induced NF-kB luciferase reporter, luminescence; inhibition, % at 4 µM; 330,000 compounds, 0.53% hits; AID 435003; in the data active = inhibition above about 50%
# VIM-2 inh = blocks Pseudomonas aeruginosa VIM-2 metallo-beta-lactamase | inhibition, % at 5.6 µM | 290,000 compounds, 0.89% hits | purified VIM-2, nitrocefin hydrolysis, epi-absorbance fluorescence;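 active = inhibition above the mean of all tested compounds plus 3 SD, cutoff set per screening run, cut at about 7.5% in these data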;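 note: red hydrolysis product quenches plate fluorescence so inhibitors raise well fluorescence; 0% = enzyme with DMSO and 100% = DMSO without enzyme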
# Mdm2-MdmX conf = confirmation of human Mdm2/MdmX interaction inhibitors. inhibition, % at 8 µM. shares compounds with Mdm2-MdmX inh. AID 489028. 10,000 compounds, 55% hits. Mdm2-MdmX binding, luminescent assay; in the data active = inhibition above about 40%
# FLuc counter = inhibits full-length luciferase, flagging false Mdm2/MdmX hits; shares compounds with Mdm2-MdmX inh; inhibition, % at 8 µM; SaOS-2 full-length luciferase counterscreen, luminescence; 6,200 compounds, 77% hits; AID 504607;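 active = mean inhibition at 8 µM reaching about 37%, which flags the compound as non-specific, limit read from the data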;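 note: p53-null SaOS-2 cells with luciferase driven by a doxycycline-inducible promoter; compound on cells about two nights before reading with doxycycline added after day one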
# Active calls of the source: *; ? = inconclusive; . = not tested or not shown. Only some compounds are listed: those with a hit (about 4.7% of all), similar ones and a draw of the others.
SMILES,IMP-1 inh,697 NFkB inh,Mdm2-MdmX inh,aSyn UTR inh,Jurkat NFkB inh,VIM-2 inh,Mdm2-MdmX conf,others
CSc1cccc(NC(=O)NCc2cccc(CNC(=O)Nc3cccc(SC)c3)c2)c1,-3,5,56*,5,-3,-2,46*,FLuc counter=67*
Cc1ccccc1-c1nc(CN2CCC(C(=O)NCCCN3CC(C)CC(C)C3)CC2)c(C)o1 (configuration not stated),-3,16,78*,1,10,0,95*,FLuc counter=26
CCOC(=O)c1c(C)[nH]c(C)c1C(=O)CSc1nc2ccccc2c(=O)n1-c1ccc(CC)cc1,-4,5,56*,13,-4,-1,37,FLuc counter=96*
Cc1ccc(C)n1-c1nn(S(=O)(=O)c2cccc3cccnc23)c2cccc(F)c12,-1,12,31,18,12,-2,.,
CCOc1cccc2sc(N(CCN(C)C)C(=O)/C=C/c3cccs3)nc12,-1,11,65*,11,10,-1,26,
CCOc1ccc(-n2nnnc2SCC(=O)c2ccccc2)cc1,1,-3,68*,-9,-1,-2,15,
Cc1ccc(S(=O)(=O)N2C[C@@H]3[C@H]4CC[C@H](C4)[C@@H]3[C@@H](C)[C@@H]2c2cn(Cc3ccccc3)c3ccc(F)cc23)cc1,.,17,32,.,.,.,.,
Cc1c(C(=O)OC/C(O)=C(\C#N)c2nc3ccccc3[nH]2)oc2ccc(Br)cc12,0,21,85*,-14,1,0,14,
COc1ccc(C2=Nn3c(nnc3-c3cccnc3)SC2)cc1OC,.,28,51*,45,-14,.,22,
CCC(NC(=O)c1ccccc1NC(=O)C(C)(C)C)C(=O)N1CC(C)OC(C)C1 (configuration not stated),.,-4,10,.,-2,.,.,
COc1cc2nc(SCC(=O)c3ccc(Br)cc3)n3nc(C)nc3c2cc1OC,-3,7,65*,18,5,-4,19,
O=C(Nc1cccc(Cl)c1)Nc1nnc(-c2ccncc2)s1,-5,-107,100*,51,9,-3,98*,FLuc counter=56*
C/C(=N/NC(=O)CNC(=O)c1ccccn1)c1cccc([N+](=O)[O-])c1,-5,26,17,17,9,-3,.,
COc1ccc(C(=O)O/N=C(\N)c2cccc(C)c2)cc1OC,-2,-49,96*,-165,-46,-2,50*,FLuc counter=137*
COc1cc(C2C(C#N)=C(N)Oc3c2ccc2ccccc32)ccc1OCC(=O)Nc1ccccc1C (configuration not stated),0,12,24,30,12,-1,.,
CN(C)CCCN(C(=O)/C=C/c1cccs1)c1nc2ccc(F)cc2s1,-2,12,59*,-14,-9,-2,39,FLuc counter=63*
COc1cccc(OCc2cc(C(=O)N3CCN(C(C)=O)CC3)no2)c1,-2,-73,-60,9,-62,-1,.,
CC[C@]12c3[nH]c4cc(CCC(=O)N(C)C)ccc4c3CCN1C(=O)[C@@H](CC(=O)NCCN1CCOCC1)C[C@@H]2C(=O)N1CCN(C(=O)c2ccco2)CC1,.,0,-4,.,.,.,.,
CCOC(=O)[C@H]1[C@H]2COc3cc(OC)ccc3[C@@H]2N2C(=O)c3cc(F)c(F)cc3NC(=O)[C@@]12C,.,10,-12,.,9,.,.,
COc1cc(NC(=O)c2cccs2)c(C(=O)OCC(=O)NC(C)c2ccccc2)cc1OC (configuration not stated),-5,11,15,8,1,-1,.,
Cc1ccc([N+](=O)[O-])cc1NC(=O)Nc1onc(C)c1C,-3,12,17,-1,-20,-2,.,
Cc1c(-c2ccc(/C=N/NC(=O)C(=O)Nc3ccccc3F)o2)cccc1[N+](=O)[O-],-3,-1,56*,9,-8,-1,-1,
O=C(Nc1nnc(CC2=CCCCC2)s1)Nc1ccccc1F,-2,-30,19,-81,-21,-2,.,
Cc1ccccc1COC(=O)c1cc([N+](=O)[O-])ccc1N1CCOCC1,-3,1,33,10,35,-3,.,
N#C/C(=C(/O)COC(=O)CSc1ccc2ccccc2c1)c1nc2ccccc2[nH]1,-2,-22,51*,-11,30,-6,1,
SMILES,IMP-1 inh,697 NFkB inh,Mdm2-MdmX inh,aSyn UTR inh,Jurkat NFkB inh,VIM-2 inh,Mdm2-MdmX conf,others
Cc1ccc2cccc(OCC(=O)N(C)CC(=O)Nc3ccc(F)cc3)c2n1,.,11,16,.,19,.,.,
Cc1cccc(NC(=O)CSc2nc3c([nH]c4ccccc43)c(=O)n2C)c1,-2,0,65*,44,-3,-3,1,
CCCn1c(SCC(=O)N2CCCCC2)nc2c1c(=O)n(C)c(=O)n2C,0,-8,-3,13,2,1,.,
Cc1cccc(C)c1NC(=O)c1ccc(-c2ccc(Cl)cc2Cl)o1,-2,18,56*,-3,22,0,46*,FLuc counter=45*
COc1ccc2c(c1)c1nc3ccccc3nc1n2CC(=O)OC(C)C,-1,0,58*,25,5,-4,16,
Cc1cccc(OCCOC(=O)c2c(-c3ccccc3)noc2C)c1,-2,-4,55*,-97,38,-1,38,
COc1ccc(C(=O)NCC(=O)N/N=C/c2ccc(C)o2)cc1OC,0,10,24,4,2,-2,.,
COc1ccc(N2CCN(C(=O)COC(=O)COc3ccc(C#N)cc3)CC2)cc1,.,18,3,1,4,.,.,
Cc1cc(O)c(C(=O)Nc2cccc(Cl)c2)c(=O)n1C,-1,-165,41,-104,-130,-1,.,
N#C/C(=C/c1ccc(-c2ccccc2)o1)c1nc(-c2cccs2)cs1,2,.,.,.,.,-1,.,
COc1ccc(CC(=O)Nc2ccncc2Cl)cc1,-2,-18,10,4,24,-1,.,
NC(=O)CC(NC(=O)c1cccc(Br)c1)c1ccc(N2CCN(c3ccc(F)cc3)CC2)c([N+](=O)[O-])c1 (configuration not stated),4,-23,12,19,14,-1,.,
CN1CCN(C(c2cccc(Cl)c2)c2ccccc2Cl)CC1 (configuration not stated),-3,14,55*,-7,-9,-2,44*,FLuc counter=65*
COC(=O)c1ccc(C)c(NC(=O)COC(=O)C2CC3CCCC(C2)C3=O)c1 (configuration not stated),.,-23,-8,5,-27,.,.,
COc1cc(-c2nnc(NC(=O)CCS(=O)(=O)c3ccc(F)cc3)o2)cc(OC)c1OC,.,6,72*,-35,-14,.,69*,FLuc counter=48*
CCCCCCCCOC(=O)c1c(CSC(=N)N)n(C)c2cc(Br)c(OC(C)=O)cc12,-2,-8,-5,?,15,-1,.,
